# From ChEMBL document CHEMBL3044834, “Novel protoporphyrinogen oxidase inhibitors: 3H-pyrazolo[3,4-d][1,2,3]triazin-4-one derivatives” (J Agric Food Chem, 2008)
# Tests used:
# Format in all cases: functional
# Digitaria sanguinalis [1] = test: Herbicidal activity against Digitaria sanguinalis (hairy crabgrass) assessed as inhibition of fresh weed plant weight at 750 g/ha using post-emergence treatment protocol
# Method in brief: (§1)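 Test compounds made up as emulsions by dissolving in 100 µL N,N-dimethylformamide, then adding a little Tween 20 and water. For post-emergence, weed seedlings at one leaf and one stem were sprayed at the same rates as the pre-emergence test. Fresh weight was recorded 15 days after treatment and expressed as percent inhibition versus controls. All treatments were run in triplicate.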
# Echinochloa crus-galli [2] = test: Herbicidal activity against Echinochloa crus-galli (barnyard grass) assessed as inhibition of fresh weed plant weight at 1500 g/ha using post-emergence treatment protocol; method in brief: as §1
# Amaranthus retroflexus [3] = test: Herbicidal activity against Amaranthus retroflexus assessed as inhibition of fresh weed plant weight at 375 g/ha using post-emergence treatment protocol; method in brief: as §1
# Digitaria sanguinalis [4] = test: Herbicidal activity against Digitaria sanguinalis (hairy crabgrass) assessed as inhibition of fresh weed plant weight at 187.5 g/ha using post-emergence treatment protocol; method in brief: as §1
# Digitaria sanguinalis [5] = test: Herbicidal activity against Digitaria sanguinalis (hairy crabgrass) assessed as inhibition of fresh weed plant weight at 187.5 g/ha using pre-emergence treatment protocol
# Echinochloa crus-galli [6] = test: Herbicidal activity against Echinochloa crus-galli (barnyard grass) assessed as inhibition of fresh weed plant weight at 750 g/ha using pre-emergence treatment protocol
# Digitaria sanguinalis [7] = test: Herbicidal activity against Digitaria sanguinalis (hairy crabgrass) assessed as inhibition of fresh weed plant weight at 375 g/ha using post-emergence treatment protocol; method in brief: as §1
# [8] = test system: Brassica rapa subsp. oleifera; test: Herbicidal activity against Brassica rapa subsp. oleifera assessed as inhibition of fresh weed plant weight at 375 g/ha using post-emergence treatment protocol; method in brief: as §1
# [9] = test system: Brassica rapa subsp. oleifera; test: Herbicidal activity against Brassica rapa subsp. oleifera assessed as inhibition of fresh weed plant weight at 1500 g/ha using pre-emergence treatment protocol
# Echinochloa crus-galli [10] = test: Herbicidal activity against Echinochloa crus-galli (barnyard grass) assessed as inhibition of fresh weed plant weight at 93.75 g/ha using pre-emergence treatment protocol
# Digitaria sanguinalis [11] = test: Herbicidal activity against Digitaria sanguinalis (hairy crabgrass) assessed as inhibition of fresh weed plant weight at 93.75 g/ha using post-emergence treatment protocol; method in brief: as §1
# Amaranthus retroflexus [12] = test: Herbicidal activity against Amaranthus retroflexus assessed as inhibition of fresh weed plant weight at 750 g/ha using pre-emergence treatment protocol; method in brief: as §1
# Amaranthus retroflexus [13] = test: Herbicidal activity against Amaranthus retroflexus assessed as inhibition of fresh weed plant weight at 187.5 g/ha using pre-emergence treatment protocol
# Echinochloa crus-galli [14] = test: Herbicidal activity against Echinochloa crus-galli (barnyard grass) assessed as inhibition of fresh weed plant weight at 187.5 g/ha using post-emergence treatment protocol; method in brief: as §1
# Echinochloa crus-galli [15] = test: Herbicidal activity against Echinochloa crus-galli (barnyard grass) assessed as inhibition of fresh weed plant weight at 93.75 g/ha using post-emergence treatment protocol; method in brief: as §1
# Digitaria sanguinalis [16] = test: Herbicidal activity against Digitaria sanguinalis (hairy crabgrass) assessed as inhibition of fresh weed plant weight at 375 g/ha using pre-emergence treatment protocol
# Echinochloa crus-galli [17] = test: Herbicidal activity against Echinochloa crus-galli (barnyard grass) assessed as inhibition of fresh weed plant weight at 1500 g/ha using pre-emergence treatment protocol
# [18] = test system: Brassica rapa subsp. oleifera; test: Herbicidal activity against Brassica rapa subsp. oleifera assessed as inhibition of fresh weed plant weight at 375 g/ha using pre-emergence treatment protocol
# Digitaria sanguinalis [19] = test: Herbicidal activity against Digitaria sanguinalis (hairy crabgrass) assessed as inhibition of fresh weed plant weight at 1500 g/ha using post-emergence treatment protocol; method in brief: as §1
# Echinochloa crus-galli [20] = test: Herbicidal activity against Echinochloa crus-galli (barnyard grass) assessed as inhibition of fresh weed plant weight at 375 g/ha using pre-emergence treatment protocol; method in brief: as §1
# Amaranthus retroflexus [21] = test: Herbicidal activity against Amaranthus retroflexus assessed as inhibition of fresh weed plant weight at 750 g/ha using post-emergence treatment protocol; method in brief: as §1
# [22] = test system: Brassica rapa subsp. oleifera; test: Herbicidal activity against Brassica rapa subsp. oleifera assessed as inhibition of fresh weed plant weight at 1500 g/ha using post-emergence treatment protocol; method in brief: as §1
# Amaranthus retroflexus [23] = test: Herbicidal activity against Amaranthus retroflexus assessed as inhibition of fresh weed plant weight at 93.75 g/ha using pre-emergence treatment protocol
# Digitaria sanguinalis [24] = test: Herbicidal activity against Digitaria sanguinalis (hairy crabgrass) assessed as inhibition of fresh weed plant weight at 1500 g/ha using pre-emergence treatment protocol
# [25] = test system: Brassica rapa subsp. oleifera; test: Herbicidal activity against Brassica rapa subsp. oleifera assessed as inhibition of fresh weed plant weight at 93.75 g/ha using post-emergence treatment protocol; method in brief: as §1
# [26] = test system: Brassica rapa subsp. oleifera; test: Herbicidal activity against Brassica rapa subsp. oleifera assessed as inhibition of fresh weed plant weight at 750 g/ha using pre-emergence treatment protocol
# Amaranthus retroflexus [27] = test: Herbicidal activity against Amaranthus retroflexus assessed as inhibition of fresh weed plant weight at 187.5 g/ha using post-emergence treatment protocol; method in brief: as §1
# Amaranthus retroflexus [28] = test: Herbicidal activity against Amaranthus retroflexus assessed as inhibition of fresh weed plant weight at 1500 g/ha using pre-emergence treatment protocol
# Echinochloa crus-galli [29] = test: Herbicidal activity against Echinochloa crus-galli (barnyard grass) assessed as inhibition of fresh weed plant weight at 187.5 g/ha using pre-emergence treatment protocol; method in brief: as §1
# Echinochloa crus-galli [30] = test: Herbicidal activity against Echinochloa crus-galli (barnyard grass) assessed as inhibition of fresh weed plant weight at 375 g/ha using post-emergence treatment protocol; method in brief: as §1
# Amaranthus retroflexus [31] = test: Herbicidal activity against Amaranthus retroflexus assessed as inhibition of fresh weed plant weight at 93.75 g/ha using post-emergence treatment protocol; method in brief: as §1
# [32] = test system: Brassica rapa subsp. oleifera; test: Herbicidal activity against Brassica rapa subsp. oleifera assessed as inhibition of fresh weed plant weight at 187.5 g/ha using post-emergence treatment protocol; method in brief: as §1
# [33] = test system: Brassica rapa subsp. oleifera; test: Herbicidal activity against Brassica rapa subsp. oleifera assessed as inhibition of fresh weed plant weight at 187.5 g/ha using pre-emergence treatment protocol
# Amaranthus retroflexus [34] = test: Herbicidal activity against Amaranthus retroflexus assessed as inhibition of fresh weed plant weight at 1500 g/ha using post-emergence treatment protocol; method in brief: as §1
# [35] = test system: Brassica rapa subsp. oleifera; test: Herbicidal activity against Brassica rapa subsp. oleifera assessed as inhibition of fresh weed plant weight at 93.75 g/ha using pre-emergence treatment protocol
# Echinochloa crus-galli [36] = test: Herbicidal activity against Echinochloa crus-galli (barnyard grass) assessed as inhibition of fresh weed plant weight at 750 g/ha using post-emergence treatment protocol; method in brief: as §1
# Amaranthus retroflexus [37] = test: Herbicidal activity against Amaranthus retroflexus assessed as inhibition of fresh weed plant weight at 375 g/ha using pre-emergence treatment protocol
# Digitaria sanguinalis [38] = test: Herbicidal activity against Digitaria sanguinalis (hairy crabgrass) assessed as inhibition of fresh weed plant weight at 93.75 g/ha using pre-emergence treatment protocol
# [39] = test system: Brassica rapa subsp. oleifera; test: Herbicidal activity against Brassica rapa subsp. oleifera assessed as inhibition of fresh weed plant weight at 750 g/ha using post-emergence treatment protocol; method in brief: as §1
# Digitaria sanguinalis [40] = test: Herbicidal activity against Digitaria sanguinalis (hairy crabgrass) assessed as inhibition of fresh weed plant weight at 750 g/ha using pre-emergence treatment protocol
Compound,inhibition at 1500 g/ha (Echinochloa crus-galli [2]) [%],inhibition at 187.5 g/ha (Digitaria sanguinalis [5]) [%],inhibition at 750 g/ha (Echinochloa crus-galli [6]) [%],inhibition at 1500 g/ha [9] [%],inhibition at 93.75 g/ha (Echinochloa crus-galli [10]) [%],inhibition at 750 g/ha (Amaranthus retroflexus [12]) [%],inhibition at 187.5 g/ha (Amaranthus retroflexus [13]) [%],inhibition at 375 g/ha (Digitaria sanguinalis [16]) [%],inhibition at 1500 g/ha (Echinochloa crus-galli [17]) [%],inhibition at 375 g/ha [18] [%],inhibition at 1500 g/ha (Digitaria sanguinalis [19]) [%],inhibition at 375 g/ha (Echinochloa crus-galli [20]) [%],inhibition at 1500 g/ha [22] [%],inhibition at 93.75 g/ha (Amaranthus retroflexus [23]) [%],inhibition at 1500 g/ha (Digitaria sanguinalis [24]) [%],inhibition at 750 g/ha [26] [%],inhibition at 1500 g/ha (Amaranthus retroflexus [28]) [%],inhibition at 187.5 g/ha (Echinochloa crus-galli [29]) [%],inhibition at 187.5 g/ha [33] [%],inhibition at 1500 g/ha (Amaranthus retroflexus [34]) [%],further results
C#CCN1C(=O)COc2cc(F)c(-n3nnc4nn(CC=C)cc4c3=O)cc21,38.7,16.3,95.7,100,3.5,100,100,24.5,100,100,32.7,49.1,70.9,100,80.7,100,100,13.3,90.8,100,inhibition at 750 g/ha (Digitaria sanguinalis [1]): 0%; inhibition at 375 g/ha (Amaranthus retroflexus [3]): 48.8%; inhibition at 187.5 g/ha (Digitaria sanguinalis [4]): 0%; inhibition at 375 g/ha (Digitaria sanguinalis [7]): 0%; inhibition at 375 g/ha [8]: 38.9%; inhibition at 93.75 g/ha (Digitaria sanguinalis [11]): 0%; inhibition at 187.5 g/ha (Echinochloa crus-galli [14]): 14.7%; inhibition at 93.75 g/ha (Echinochloa crus-galli [15]): 12.1%; inhibition at 750 g/ha (Amaranthus retroflexus [21]): 100%; inhibition at 93.75 g/ha [25]: 0%; inhibition at 187.5 g/ha (Amaranthus retroflexus [27]): 40.5%; inhibition at 375 g/ha (Echinochloa crus-galli [30]): 17.6%; inhibition at 93.75 g/ha (Amaranthus retroflexus [31]): 30.6%; inhibition at 187.5 g/ha [32]: 0%; inhibition at 93.75 g/ha [35]: 26%; inhibition at 750 g/ha (Echinochloa crus-galli [36]): 23.6%; inhibition at 375 g/ha (Amaranthus retroflexus [37]): 100%; inhibition at 93.75 g/ha (Digitaria sanguinalis [38]): 6.1%; inhibition at 750 g/ha [39]: 50.4%; inhibition at 750 g/ha (Digitaria sanguinalis [40]): 67.4%
CCCN1C(=O)COc2cc(F)c(-n3nnc4c(cnn4C)c3=O)cc21,46.9,14.2,91.2,100,0,95.3,89.5,65.4,94.8,57.1,47.5,69.6,20.5,83.8,94.1,79.9,100,28.4,38.5,54.1,inhibition at 93.75 g/ha [35]: 32.2%; inhibition at 375 g/ha (Amaranthus retroflexus [37]): 93.2%; inhibition at 93.75 g/ha (Digitaria sanguinalis [38]): 3.9%; inhibition at 750 g/ha (Digitaria sanguinalis [40]): 87.8%
C=CCN1C(=O)COc2cc(F)c(-n3nnc4nn(CC=C)cc4c3=O)cc21,30.8,16.3,89.7,100,8.2,100,100,40.8,100,100,0,27.9,95.6,100,90,100,100,18.2,95.9,100,inhibition at 750 g/ha (Digitaria sanguinalis [1]): 0%; inhibition at 375 g/ha (Amaranthus retroflexus [3]): 83.5%; inhibition at 187.5 g/ha (Digitaria sanguinalis [4]): 0%; inhibition at 375 g/ha (Digitaria sanguinalis [7]): 0%; inhibition at 375 g/ha [8]: 60.8%; inhibition at 93.75 g/ha (Digitaria sanguinalis [11]): 0%; inhibition at 187.5 g/ha (Echinochloa crus-galli [14]): 2.8%; inhibition at 93.75 g/ha (Echinochloa crus-galli [15]): 0%; inhibition at 750 g/ha (Amaranthus retroflexus [21]): 100%; inhibition at 93.75 g/ha [25]: 10.2%; inhibition at 187.5 g/ha (Amaranthus retroflexus [27]): 45.5%; inhibition at 375 g/ha (Echinochloa crus-galli [30]): 17.2%; inhibition at 93.75 g/ha (Amaranthus retroflexus [31]): 28.9%; inhibition at 187.5 g/ha [32]: 12.3%; inhibition at 93.75 g/ha [35]: 51.2%; inhibition at 750 g/ha (Echinochloa crus-galli [36]): 18.1%; inhibition at 375 g/ha (Amaranthus retroflexus [37]): 100%; inhibition at 93.75 g/ha (Digitaria sanguinalis [38]): 6.1%; inhibition at 750 g/ha [39]: 88.5%; inhibition at 750 g/ha (Digitaria sanguinalis [40]): 75.5%
